By Ki is commonly meant a dissociation constant, usually derived from enzyme kinetics or from competition with a known ligand. A high value points to lower affinity.

The source of these data is ChEMBL document CHEMBL1138075 (Bioorg Med Chem Lett, 2006).

Assay [1] has as its target Glutamate NMDA receptor. Nature of the assay: (§1) Displacement of L[3H]glutamate from GluR in rat brain synaptic membrane. Type of assay: cell membranes. The procedure, abridged: (§2)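 Competitive radioligand binding to glutamate receptors: displacement of L-[³H]glutamate from rat brain synaptic membranes, with test concentrations up to 100 μM.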
The target in assay [2] is T1, Glutamate NMDA receptor (Rattus norvegicus) (UniProt P35439+Q00959+Q00960+Q00961+Q62645+Q8VHN2+Q9R1M7). In words: Displacement of L[3H]glutamate from GluR in rat brain synaptic membrane up to 100 uM. Format: cell membranes. The procedure, abridged: as §2
Assay [3] deals with T1, Glutamate NMDA receptor (Rattus norvegicus). The description is as §1. Format: cell membranes. The procedure, abridged:
as §2

For assay [4], the system named is Hippocampal neurone. Nature of the assay: Protection of rat hippocampal neurons from oxygen-glucose deprivation. Particulars: Hippocampus. Type of assay: functional, tissue-based. The procedure, abridged:
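Cultured rat hippocampal neurons were subjected to oxygen-glucose deprivation injury, and neuronal survival was assessed with test agent present.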

Assay [5] concerns the target T1, Glutamate NMDA receptor (Rattus norvegicus). In words: Binding affinity to GluR in rat brain synaptic membranes at 100 uM.
Assay [6] shares this target. Nature of the assay: Protection of rat hippocampal neurons from NMDA excitotoxicity. Type of assay: functional, tissue-based. Particulars: Hippocampus. The procedure, abridged: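 Neuronal death was induced in cultured rat hippocampal neurons by exposure to NMDA (100 µM), and neuronal survival was scored with test agent present.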

Activity calls are given as the source filed them. The calls are words filed in the database; no cut-off is given here. Square brackets hold non-standard residues; d marks the D form. Peptide text beside a SMILES is read from it. Thz = O=C(O)[C@@H]1CSCN1

Consider `CC1(C)CC[C@H](C(=O)N[C@@H](CCC(=O)O)C(=O)O)N1C(=O)CN`, for which, in assay [1], the inhibition constant (Ki) was found to be 0.33 µM.
Consider `CCC[C@@]1(C(=O)N[C@@H](CCC(=O)O)C(=O)O)CCCN1C(=O)CN`, for which the outcome in assay [2] was inactive.
For the molecule `C[C@@]1(C(=O)N[C@@H](CCC(=O)O)C(=O)O)CCCN1C(=O)CN` (stereo in doubt; 1) [TROFINETIDE], the inhibition constant Ki in assay [1] worked out at 31.2 µM.
Still for that read-out and setting: for `CC1(C)CC[C@@H](C(=O)N[C@@H](CCC(=O)O)C(=O)O)N1C(=O)CN` the value was 3.79 µM.
As to `NCC(=O)N1CCC[C@]12CCN([C@@H](CCC(=O)O)C(=O)O)C2=O`, in assay [2], the outcome was inactive.
Turning to `NCC(=O)N1CSC[C@H]1C(=O)N[C@@H](CCC(=O)O)C(=O)O` (H-Gly-[Thz]-Glu-OH), the result in assay [3] was inactive.
As for `NCC(=O)N1CCC[C@H]1C(=O)N[C@H](CCC(=O)O)C(=O)O`, the outcome in assay [4] and in assay [6] was Active. Moreover, in assay [5], the result was inactive.
In the case of `CC1(C)SC[C@@H](C(=O)N[C@@H](CCC(=O)O)C(=O)O)N1C(=O)CN`, in assay [3], the result was inactive.
On to `NCC(=O)N1CCC[C@@H]1C(=O)N[C@@H](CCC(=O)O)C(=O)O`, for which the outcome in assay [4] and in assay [6] was Active. For the same molecule, in assay [5], the result was inactive.
